The record followed here is ChEMBL document CHEMBL1157079, “Labdane diterpenes from the aerial parts of Curcuma comosa enhance fetal hemoglobin production in an erythroid cell line” (J Nat Prod, 2010).

The source made the active and inactive calls. No cut-off for these calls is given here.

The nature of data set [1]: Cytotoxicity against human K562 cells assessed as cell viability at 5 uM. The settings on record: read-out: Activity. It counts as cell-based. An outline of the steps: (§1)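 Stable reporter line K562::∆Gγ-Aγ EGFP, carrying the EGFP gene under a γ-globin promoter within the intact human β-globin locus. Compounds tested at 5-100 µM. Read-out is EGFP expression as fold change relative to untreated, with % cell viability measured alongside. Hemin 50 µM and cisplatin 10 µM serve as reference inducers, with a DMSO vehicle control. Values are mean ± SD of three independent experiments.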

Data set [2] relates to K562. In words: Induction of fetal heamoglobin level in human K562 cells assessed as increase in enhanced GFP expression under the control of gamma-globin promoter at 5 uM after 5 days by flow cytometry. It counts as functional. An outline of the steps:
as §1
In general terms: A flow cytometer gives signals particle by particle.

Data set [3] has as its system K562. In words: Induction of fetal heamoglobin level in human K562 cells assessed as increase in enhanced-GFP expression under the control of gamma-globin promoter at 5 to 100 uM after 5 days by flow cytometry. It counts as functional, cell-based. An outline of the steps: as §1
Data set [4] concerns K562. The data set is described as follows: Induction of fetal heamoglobin level in human K562 cells assessed as increase in enhanced GFP expression under the control of gamma-globin promoter after 5 days by flow cytometry. It counts as functional, cell-based. An outline of the steps: as §1
Data set [5] relates to K562. In words: Induction of fetal heamoglobin level in human K562 cells assessed as increase in enhanced-GFP expression under the control of gamma-globin promoter at 20 uM after 5 days by flow cytometry. It counts as functional. The method, boiled down:
as §1

Data set [6] can be described thus: Cytotoxicity against human K562 cells assessed as cell viability at 20 uM. It counts as cell-based. The settings on record: read-out: Activity. An outline of the steps:
as §1

A short description of data set [7]: Cytotoxicity against human K562 cells assessed as cell viability at 30 uM. It counts as cell-based. The settings on record: read-out: Activity. An outline of the steps: as §1
In data set [8] the test system is K562. The data set is described as follows: Induction of fetal heamoglobin level in human K562 cells assessed as increase in enhanced-GFP expression under the control of gamma-globin promoter at 30 uM after 5 days by flow cytometry. It counts as functional. An outline of the steps:
as §1

As for `C=C1CC[C@H]2C(C)(C)C(=O)CC[C@]2(C)[C@H]1/C=C/C1=CCOC1=O` [CURCUCOMOSIN A], the viability at 5 µM in data set [1] was 85.8%. The “fold change (FC)” value in the data set with K562 [2] amounted to 1. The result with K562 [3] was inactive.
As to `C=C1CC[C@H]2C(C)(C)[C@@H](O)CC[C@]2(C)[C@H]1/C=C/C1=CCOC1=O` [CURCUCOMOSIN B], in data set [1], the viability at 5 µM is 87.7%. Moreover, the “fold change (FC)” value in the data set on K562 [2] is given as 1. Besides, the outcome in the data set on K562 [3] was inactive.
In the case of `C=C1CC[C@H]2C(C)(C)CCC[C@]2(C)[C@H]1C/C=C1/C(=O)OC[C@@H]1O` [ISOCORONARIN D], the Activity result with K562 [4] was “Dose-dependent effect”. Moreover, the “fold change (FC)” value with K562 [5] came out at 1.6. Besides, the viability at 20 µM in data set [6] came to 80.7%.
Regarding `C=C1CC[C@H]2C(C)(C)CCC[C@]2(C)[C@H]1/C=C/C1=C(O)COC1=O` [ZERUMIN], the viability at 5 µM in data set [1] was 87.5%. In addition, in the data set with K562 [2], the “fold change (FC)” value amounted to 1. Further, the outcome with K562 [3] was inactive.
The like results for `C=C1CC[C@H]2C(C)(C)CCC[C@]2(C)[C@H]1/C=C/C1=CCOC1=O` [VILLOSIN] were, in that order, 88.9%, 1 and “inactive”.
For the compound `C=C1CC[C@H]2C(C)(C)CCC[C@]2(C)[C@H]1/C=C/c1ccoc1` [CORONARIN E], the viability at 5 µM in data set [1] was 87.2%. The “fold change (FC)” value with K562 [2] is given as 0.7. The result in the data set with K562 [3] was inactive.
With `C=C1CC[C@H]2C(C)(C)CCC[C@]2(C)[C@H]1C[C@@H](O)C1=CCOC1=O` [CURCUCOMOSIN C], the viability at 30 µM in data set [7] stood at 75.8%. The “fold change (FC)” value in the data set with K562 [8] is 1.2.
